Laboratory results published in article PMC3777810 (Journal of medicinal chemistry, 2013).
Entries after “also recorded” stand apart in the source; their conditions may differ. Structures can show the parent of a compound that is named as a salt.

How the values were obtained:
[1] = system: MA-10 mouse tumor Leydig cells; assay: Cellular toxicity by MTT assay; format: cell-based; settings: 100 μM, 2 h
How it was run: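 MA-10 mouse Leydig tumor cells were grown in DMEM/F-12 Ham with 5% fetal bovine serum and 2.5% heat-inactivated horse serum. They were exposed to test compound for 2 h, at 100 μM or over 0.1–100 μM, and toxicity was read by MTT. Single-concentration data are mean ± S.E.M. (n=3), compared by one-way ANOVA with Newman-Keuls post-test. Dose curves were fitted by nonlinear regression.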

[2] = system: MA-10 mouse tumor Leydig cells; assay: Steroidogenesis assay: progesterone production by RIA; format: cell-based; settings: for stimulation of progesterone production: 100 μM; for stimulation of progesterone production / progesterone production: 2 h incubation, RIA; for time of first maximum steroid production: 50 μM, 0–120 min, biphasic time response; for progesterone production: all tested concentrations (0–100 μM)
How it was run: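 Cells were plated at 2.5 × 10^4 per well, left to adhere 18 h, washed with PBS, then given serum-free medium with 0–100 μM test compound from DMSO stocks (final DMSO <0.02%; controls matched). Incubation was 2 h, or 0–120 min at 50 μM (n=2). Medium progesterone was measured by RIA with anti-progesterone antisera and normalized to well protein (Bradford, BSA standard).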

C57BL/6 mice = assay: SmartCube behavioral assay; format: in vivo, mouse; settings: for SmartCube signature after chronic administration: 50 mg/kg i.p. once a day for 13 days; for SmartCube signature after a single dose: 50 mg/kg i.p., day 1, 15 min after dose
How it was run: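 Mice received test compound at 50 mg/kg i.p. once daily for 13 days, dosed 15 min before a session presenting multiple challenges, with at least 12 mice per group. Behavioral features were analyzed by computer algorithms and data mining. They were compared with a database of signatures from reference antipsychotics, anxiolytics and antidepressants.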

human GSK-3β = human GSK-3β (Homo sapiens, UniProt P49841); assay: GSK-3β inhibition, phosphorylation of primed substrate; format: biochemical
Sequence of human GSK-3β (P49841 whole entry): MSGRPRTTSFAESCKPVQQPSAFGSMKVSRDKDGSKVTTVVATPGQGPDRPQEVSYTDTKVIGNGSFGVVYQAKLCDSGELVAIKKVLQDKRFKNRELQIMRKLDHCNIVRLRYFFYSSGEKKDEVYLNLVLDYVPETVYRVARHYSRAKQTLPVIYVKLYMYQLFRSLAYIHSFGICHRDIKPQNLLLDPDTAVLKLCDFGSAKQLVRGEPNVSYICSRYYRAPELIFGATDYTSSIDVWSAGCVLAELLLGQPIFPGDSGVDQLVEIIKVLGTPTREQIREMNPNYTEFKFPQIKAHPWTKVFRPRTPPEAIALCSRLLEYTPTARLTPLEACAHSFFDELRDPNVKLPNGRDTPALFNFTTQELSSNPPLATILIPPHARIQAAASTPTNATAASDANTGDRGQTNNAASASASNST

mouse model of mania = settings: amphetamine and chlordiazepoxide induced; cited from earlier work

| Structure (SMILES) | cellular toxicity (MTT) [1] | stimulation of progesterone production [2] | progesterone production [2] | further results |
| --- | --- | --- | --- | --- |
| COCCc1cccc2c(C3=C(c4coc5ccccc45)C(=O)NC3=O)cn(C)c12 [Compound 21, 3-(Benzofuran-3-yl)-4-(7-(2-methoxyethyl)-1-methyl-1H-indol-3-yl)-1H-pyrrole-2,5-dione] | either low or no apparent toxicity | bioactive in stimulating progesterone production | – | – |
| COCCn1cc(C2=C(c3coc4ccccc34)C(=O)NC2=O)c2cc(F)c(F)cc21 [Compound 12, 3-(Benzofuran-3-yl)-4-(5,6-difluoro-1-(2-methoxyethyl)-1H-indol-3-yl)-1H-pyrrole-2,5-dione] | significantly more cytotoxic; also recorded: toxic to the MA-10 cells | bioactive in stimulating progesterone production | – | – |
| COCCn1cc(C2=C(c3coc4ccccc34)C(=O)NC2=O)c2ccccc21 [Compound 9, 3-(Benzofuran-3-yl)-4-(1-(2-methoxyethyl)-1H-indol-3-yl)-1H-pyrrole-2,5-dione] | either low or no apparent toxicity | bioactive in stimulating progesterone production | – | SmartCube signature after chronic administration (C57BL/6 mice): predicting anxiolytic-like activity; SmartCube signature after a single dose (C57BL/6 mice): Neither compound demonstrated any classified behavioral activity; time of first maximum steroid production [2]: ≤ 15 min |
| O=C1NC(=O)C(c2cn3c4c(cc(F)cc24)CNCC3)=C1c1coc2ccccc12 [Compound 25, 3-(Benzofuran-3-yl)-4-(9-fluoro-1,2,3,4-tetrahydro-[1,4]diazepino[6,7,1-hi]indol-7-yl)-1H-pyrrole-2,5-dione trifluoroacetate] | – | – | < 30 ng progesterone/mg protein | – |
| O=C1NC(=O)C(c2cn3c4c(cc(Br)cc24)CNCC3)=C1c1coc2ccccc12 [Compound 26, 3-(Benzofuran-3-yl)-4-(9-bromo-1,2,3,4-tetrahydro-[1,4]diazepino[6,7,1-hi]indol-7-yl)-1H-pyrrole-2,5-dione trifluoroacetate] | toxic to the MA-10 cells | bioactive in stimulating progesterone production | – | – |
| O=C1NC(=O)C(c2cn3c4c(cc(F)cc24)CN(C(=O)N2CCOCC2)CC3)=C1c1coc2ccccc12 [Compound 31, 3-(Benzofuran-3-yl)-4-(9-fluoro-2-(morpholine-4-carbonyl)-1,2,3,4-tetrahydro-[1,4]diazepino[6,7,1-hi]indol-7-yl)-1H-pyrrole-2,5-dione] | significantly more cytotoxic | – | – | – |
| COc1cc2c(C3=C(c4coc5ccccc45)C(=O)NC3=O)cn(C)c2cn1 [Compound 17, 3-(Benzofuran-3-yl)-4-(5-methoxy-1-methyl-1H-pyrrolo[2,3-c]pyridin-3-yl)-1H-pyrrole-2,5-dione] | – | – | < 30 ng progesterone/mg protein | – |
| COCCn1cc(C2=C(c3coc4ccccc34)C(=O)NC2=O)c2cc(Br)cnc21 [Compound 14, 3-(Benzofuran-3-yl)-4-(5-bromo-1-(2-methoxyethyl)-1H-pyrrolo[2,3-b]pyridin-3-yl)-1Hpyrrole-2,5-dione] | either low or no apparent toxicity | bioactive in stimulating progesterone production | – | – |
| Cn1cc(C2=C(c3coc4ccccc34)C(=O)NC2=O)c2cc(Br)cnc21 [Compound 13, 3-(Benzofuran-3-yl)-4-(5-bromo-1-methyl-1H-pyrrolo[2,3-b]pyridin-3-yl)-1H-pyrrole-2,5-dione] | either low or no apparent toxicity | bioactive in stimulating progesterone production | – | IC50 (human GSK-3β): 5 nM |
| COCCc1cccc2c(C3=C(c4coc5ccccc45)C(=O)NC3=O)cn(CCOC)c12 [Compound 23, 3-(Benzofuran-3-yl)-4-(1,7-bis(2-methoxyethyl)-1H-indol-3-yl)-1H-pyrrole-2,5-dione] | low, but observable signs of cytotoxicity | – | < 30 ng progesterone/mg protein | – |
| Cn1cc(C2=C(c3cnc4ccccn34)C(=O)NC2=O)c2cc(Br)ccc21 [Compound 20, 3-(5-Bromo-1-methyl-1H-indol-3-yl)-4-(imidazo[1,2-a]pyridin-3-yl)-1H-pyrrole-2,5-dione trifluoroacetate] | – | – | < 30 ng progesterone/mg protein | – |
| Cn1cc(C2=C(c3coc4ccccc34)C(=O)NC2=O)c2cc(Br)ccc21 [Compound 1, 3-(benzofuran-3-yl)-4-(5-bromo-1-methyl-1H-indol-3-yl)-1H-pyrrole-2,5-dione] | either low or no apparent toxicity | bioactive in stimulating progesterone production | – | effect on hyperactivity (mouse model of mania): attenuates hyperactivity; SmartCube signature after chronic administration (C57BL/6 mice): predicting anxiolytic-like activity; SmartCube signature after a single dose (C57BL/6 mice): Neither compound demonstrated any classified behavioral activity; time of first maximum steroid production [2]: ≤ 15 min |
| COCCn1cc(C2=C(c3coc4ccccc34)C(=O)NC2=O)c2cccnc21 [Compound 16, 3-(Benzofuran-3-yl)-4-(1-(2-methoxyethyl)-1H-pyrrolo[2,3-b]pyridin-3-yl)-1H-pyrrole-2,5-dione] | low, but observable signs of cytotoxicity | – | < 30 ng progesterone/mg protein | – |
| O=C1NC(=O)C(c2cn3c4c(cc(F)cc24)CN(C(=O)N2CCC(N4CCCCC4)CC2)CC3)=C1c1coc2ccccc12 [Compound 30, 3-(2-([1,4’-Bipiperidine]-1’-carbonyl)-9-fluoro-1,2,3,4-tetrahydro-[1,4]diazepino[6,7,1-hi]indol-7-yl)-4-(benzofuran-3-yl)-1H-pyrrole-2,5-dione trifluoroacetate] | significantly more cytotoxic | – | – | – |
| Cn1cc(C2=C(c3cnc4ccccn34)C(=O)NC2=O)c2cc3c(cc21)OCO3 [Compound 19, 3-(Imidazo[1,2-a]pyridin-3-yl)-4-(5-methyl-5H-[1,3]dioxolo[4,5-f]indol-7-yl)-1H-pyrrole-2,5-dione trifluoroacetate] | – | – | – | IC50 (human GSK-3β): 5 nM |
